In ChEMBL document CHEMBL1157361, “Steady-state disposition of the nonpeptidic protease inhibitor tipranavir when coadministered with ritonavir” (Antimicrob Agents Chemother, 2007):
One block for each compound: values may come before it.

Tests used:
Homo sapiens [1] = assay: Volume of distribution in healthy human at 500 mg, po twice daily coadministered with ritonavir 200 mg, po twice daily for 21 days with additional single dose of 551 mg, po on day 7; assay type: ADME, organism-based; conditions: in vivo, 504 h
Outline: (§1)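 Healthy male nonsmoking volunteers (9 completed) on TPV 500 mg + RTV 200 mg orally twice daily. On day 7, after a light snack 60 min earlier, they took 500 mg [14C]TPV (90 µCi) + 200 mg RTV and fasted 4 h; unlabelled dosing then resumed to day 20. Samples were stored at about –20°C until analysis.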

[2] = Tmax in healthy human at 500 mg, po twice daily coadministered with ritonavir 200 mg, po twice daily for 21 days with additional single dose of 551 mg, po on day 7; assay type: ADME, organism-based; conditions: in vivo; outline: as §1
[3] = AUC (0 to 12 hrs) in healthy human at 500 mg, po twice daily coadministered with ritonavir 200 mg, po twice daily for 21 days with additional single dose of 551 mg, po on day 7; assay type: ADME, organism-based; set-up: dose 500 mg, time < 12 hr, route oral; conditions: plasma; outline: as §1
[4] = Drug level in healthy human at 500 mg, po twice daily coadministered with ritonavir 200 mg, po twice daily for 21 days with additional single dose of 551 mg, po on day 7 measured 12 hrs postdose; assay type: ADME, organism-based; conditions: plasma; outline: as §1
[5] = Cmax in healthy human at 500 mg, po twice daily coadministered with ritonavir 200 mg, po twice daily for 21 days with additional single dose of 551 mg, po on day 7; assay type: ADME, organism-based; set-up: dose 500 mg, route oral; conditions: in vivo; outline: as §1
[6] = Half life in healthy human at 500 mg, po twice daily coadministered with ritonavir 200 mg, po twice daily for 21 days with additional single dose of 551 mg, po on day 7; assay type: ADME, organism-based; conditions: in vivo; outline: as §1
Homo sapiens [7] = assay: Toxicity in healthy human at 500 mg, po twice daily coadministered with ritonavir 200 mg, po twice daily for 21 days with additional single dose of 551 mg, po on day 7; assay type: organism-based; conditions: in vivo, 504 h
[8] = Clearance life in healthy human at 500 mg, po twice daily coadministered with ritonavir 200 mg, po twice daily for 21 days with additional single dose of 551 mg, po on day 7; assay type: ADME, organism-based; conditions: in vivo; outline: as §1
Homo sapiens [9] = assay: Tlast ( 0 to infinity) in healthy human blood at 500 mg, po twice daily coadministered with ritonavir 200 mg, po twice daily for 21 days with additional single dose of 551 mg, po on day 7; assay type: ADME, organism-based; conditions: in vivo, 504 h; outline: as §1
[10] = Biodistribution in healthy human urine assessed as Tipranavir hydroxyl metabolite H-1 level at 500 mg, po twice daily coadministered with ritonavir 200 mg, po twice daily for 21 days with additional single dose of 551 mg, po on day 7; assay type: ADME, organism-based; conditions: in vivo, 504 h; outline: as §1
[11] = Biodistribution in healthy human urine assessed as Tipranavir glucuronidation conjugate H-3 level at 500 mg, po twice daily coadministered with ritonavir 200 mg, po twice daily for 21 days with additional single dose of 551 mg, po on day 7; assay type: ADME, organism-based; conditions: in vivo, 504 h; outline: as §1
[12] = Biodistribution in healthy human excreta assessed as Tipranavir oxidation metabolite H-2 level at 500 mg, po twice daily coadministered with ritonavir 200 mg, po twice daily for 21 days with additional single dose of 551 mg, po on day 7; assay type: ADME, organism-based; conditions: in vivo, 504 h; outline: as §1
Homo sapiens [13] = assay: Volume of distribution ( 0 to 12 hrs) in healthy human blood at 500 mg, po twice daily coadministered with ritonavir 200 mg, po twice daily for 21 days with additional single dose of 551 mg, po on day 7; assay type: ADME, organism-based; conditions: in vivo; outline: as §1
Homo sapiens [14] = assay: Tlast ( 0 to infinity) in healthy human plasma at 500 mg, po twice daily coadministered with ritonavir 200 mg, po twice daily for 21 days with additional single dose of 551 mg, po on day 7; assay type: ADME, organism-based; conditions: in vivo, 504 h; outline: as §1
[15] = Biodistribution in healthy human urine at 500 mg, po twice daily coadministered with ritonavir 200 mg, po twice daily for 21 days with additional single dose of 551 mg, po on day 7; assay type: ADME, organism-based; conditions: in vivo, 504 h; outline: as §1
[16] = Biodistribution in healthy human assessed as radioactive drug dose recovery in feces at 500 mg, po twice daily coadministered with ritonavir 200 mg, po twice daily for 21 days with additional single dose of 551 mg, po on day 7; assay type: ADME, organism-based; conditions: in vivo, 504 h; outline: as §1
[17] = Biodistribution in healthy human assessed as radioactive drug dose recovery in urine at 500 mg, po twice daily coadministered with ritonavir 200 mg, po twice daily for 21 days with additional single dose of 551 mg, po on day 7; assay type: ADME, organism-based; conditions: in vivo, 504 h
Homo sapiens [18] = assay: Cmax ( 0 to 12 hrs) in healthy human plasma at 500 mg, po twice daily coadministered with ritonavir 200 mg, po twice daily for 21 days with additional single dose of 551 mg, po on day 7; assay type: ADME, organism-based; set-up: dose 500 mg, route oral; conditions: in vivo; outline: as §1
[19] = Biodistribution in healthy human feces assessed as Tipranavir oxidation metabolite H-2 level at 500 mg, po twice daily coadministered with ritonavir 200 mg, po twice daily for 21 days with additional single dose of 551 mg, po on day 7; assay type: ADME, organism-based; conditions: in vivo, 504 h; outline: as §1
Homo sapiens [20] = assay: Volume of distribution ( 0 to 12 hrs) in healthy human plasma at 500 mg, po twice daily coadministered with ritonavir 200 mg, po twice daily for 21 days with additional single dose of 551 mg, po on day 7; assay type: ADME, organism-based; conditions: in vivo; outline: as §1
Homo sapiens [21] = assay: Volume of distribution ( 0 to infinity) in healthy human blood at 500 mg, po twice daily coadministered with ritonavir 200 mg, po twice daily for 21 days with additional single dose of 551 mg, po on day 7; assay type: ADME, organism-based; conditions: in vivo, 504 h; outline: as §1
[22] = Biodistribution in healthy human sexcreta assessed as Tipranavir glucuronidation conjugate H-3 level at 500 mg, po twice daily coadministered with ritonavir 200 mg, po twice daily for 21 days with additional single dose of 551 mg, po on day 7; assay type: ADME, organism-based, Excreta; conditions: in vivo, 504 h; outline: as §1
[23] = Biodistribution in healthy human excreta at 500 mg, po twice daily coadministered with ritonavir 200 mg, po twice daily for 21 days with additional single dose of 551 mg, po on day 7; assay type: ADME, organism-based; conditions: in vivo, 504 h; outline: as §1
Plasma [24] = assay: Biodistribution in healthy human plasma assessed as Tipranavir hydroxyl metabolite H-1 level at 500 mg, po twice daily coadministered with ritonavir 200 mg, po twice daily for 21 days with additional single dose of 551 mg, po on day 7 measured 3 hrs postdose; assay type: ADME, organism-based; conditions: in vivo; outline: as §1
Plasma [25] = assay: Biodistribution in healthy human plasma assessed as Tipranavir glucuronidation conjugate H-3 level at 500 mg, po twice daily coadministered with ritonavir 200 mg, po twice daily for 21 days with additional single dose of 551 mg, po on day 7 measured 3 hrs postdose; assay type: ADME, organism-based; conditions: in vivo; outline: as §1
[26] = Biodistribution in healthy human feces assessed as Tipranavir hydroxyl metabolite H-1 level at 500 mg, po twice daily coadministered with ritonavir 200 mg, po twice daily for 21 days with additional single dose of 551 mg, po on day 7; assay type: ADME, organism-based; conditions: in vivo, 504 h; outline: as §1
[27] = Biodistribution in healthy human excreta assessed as Tipranavir hydroxyl metabolite H-1 level at 500 mg, po twice daily coadministered with ritonavir 200 mg, po twice daily for 21 days with additional single dose of 551 mg, po on day 7; assay type: ADME, organism-based; conditions: in vivo, 504 h; outline: as §1
Homo sapiens [28] = assay: Biodistribution in healthy human assessed as radioactive drug dose recovery at 500 mg, po twice daily coadministered with ritonavir 200 mg, po twice daily for 21 days with additional single dose of 551 mg, po on day 7; assay type: ADME, organism-based; conditions: in vivo, 504 h; outline: as §1
Homo sapiens [29] = assay: Volume of distribution ( 0 to infinity) in healthy human plasma at 500 mg, po twice daily coadministered with ritonavir 200 mg, po twice daily for 21 days with additional single dose of 551 mg, po on day 7; assay type: ADME, organism-based; conditions: in vivo, 504 h; outline: as §1

- Vd (Homo sapiens [1]): 9.6 L
- Tmax [2]: 2.9 h
- AUC(0-t) at 12 h [3]: 657 µM·h
- concentration at 12 h [4]: 25.9 µM
- Cmax [5]: 99.4 µM
- half-life [6]: 4.6 h
- CL/F [8]: 24.5 mL/min
SMILES: CCC[C@@]1(CCc2ccccc2)CC(O)=C([C@H](CC)c2cccc(NS(=O)(=O)c3ccc(C(F)(F)F)cn3)c2)C(=O)O1 [TIPRANAVIR]
- Activity (Homo sapiens [7]): Non-toxic

- Tlast (Homo sapiens [9]): 64 h
- Drug uptake [10]: < 0.1 %ID
- Drug uptake [11]: 0.5 %ID
- Drug uptake [12]: 0.4 %ID
- Vd (Homo sapiens [13]): 15.68 L
- Tlast (Homo sapiens [14]): 90.67 h
- Drug uptake [15]: < 0.1 %ID
- Drug uptake [16]: 70.4%
- Drug uptake [17]: 4.59%
- Cmax (Homo sapiens [18]): 90.5 µM
- Drug uptake [19]: 0.4 %ID
- Vd (Homo sapiens [20]): 8.32 L
- Vd (Homo sapiens [21]): 44.23 L
- Drug uptake [22]: 0.5 %ID
- Drug uptake [23]: 53.5 %ID
- Drug uptake (Plasma [24]): 0.1 µg/mL
- Drug uptake (Plasma [25]): 0.05 µg/mL
- Drug uptake [26]: 3.2 %ID
- Drug uptake [27]: 3.2 %ID
- Drug uptake (Homo sapiens [28]): 75.3%
- Vd (Homo sapiens [29]): 32.47 L
SMILES: CCC[C@@]1(CCc2ccccc2)CC(O)=C([14C@H](CC)c2cccc(NS(=O)(=O)c3ccc(C(F)(F)F)cn3)c2)C(=O)O1
